Consider 9 molecules from paper PMC11105966 (Journal of medicinal chemistry, 2024).

The test system of one series is MCF7 cells. Kind of series: MTT cytotoxicity assay, MCF7 cells. It is filed as cell-based, human. In short, it runs like this: (§1)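 Cells seeded at 4000–7000 per well in 10% FBS medium. Lines were grown at 37°C, 5% CO2: MCF-7, LM3–3, BT-20 and BT-474 in DMEM/10% FBS; MDA-MB-468 in RPMI 1640/5% FBS; SUM159PT in Ham's F-12/5% FBS with insulin and hydrocortisone. At 70–80% confluence, test compound was added at 0.2–1000 nM for 72 h, then MTT. Viability relative to untreated cells; IC50 from Hill-slope fit.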

Series [1] is described as follows: Full pharmacokinetic profile, IV and oral, CD-1 mice. To be noted: male, CD-1, mouse, plasma; for Cmax: po, 10 mg/kg. It is filed as in vivo. In short, it runs like this:
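Male mice, 6 weeks, n=3 per route. Test compound in 20% DMSO, 16% PEG, 4% dextrose in PBS: IV 1 mg/kg (0.5 mg/mL) or oral gavage 10 mg/kg (1 mg/mL). 10 μL blood taken from 2 or 15 min to 48 h. Plasma measured by LC-MS/MS against 0.5–1000 ng/mL calibration standards with four QC levels. Non-compartmental extravascular PK fit.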

Series [2] has as its system 78 targets, including GPCRs, ion channel, receptors, kinase, enzymes and transporters. In words: SafetyScreen panel against 78 targets. To be noted: at 10 μM. In short, it runs like this:
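Commercial off-target safety panel covering GPCR (calcium flux agonist/antagonist, cAMP), ion channel (hERG blocker) and non-kinase enzyme assays. Test compound was screened at 10 μM, with RC50 values determined for interacting targets.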

Series [3] concerns mouse primary hepatocytes. In words: MTT cytotoxicity assay, mouse primary hepatocytes. The series is classed as cell-based. To be noted: for IC50: Mus musculus, Hepatocyte; for toxicity in mouse primary hepatocytes: up to 1000 nM. In short, it runs like this:
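Primary hepatocytes were isolated by collagenase perfusion from an adult female CD-1 mouse. They were maintained in M199 medium with 10% FBS at 37°C, 5% CO2.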

In series [4] the test system is prostate cancer PDX organoids. Kind of series: Inhibition assay in prostate cancer PDX organoids. The series is classed as cell-based, human. The note with it: 2 weeks treatment. In short, it runs like this: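 Tumors grown in SCID mice were digested with collagenase I and III to single cells. 20000 cells were embedded in collagen gel, set 20 min at 37°C, then cultured overnight at 37°C, 5% CO2. Test compound or vehicle given for 14 days, at least 5 wells per dose. Organoids imaged and counted on day 14; Student t test.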

Series [5] has as its target DNA-bound ER/SRC-3/P300 complex (Homo sapiens, UniProt Q9Y6Q9). Kind of series: Biotinylated ERE pull-down assay. It is filed as biochemical. In short, it runs like this: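 Baculovirus-expressed, affinity-purified His-SRC-3-flag was incubated with test compound or vehicle for 30 min on ice, 0.1 μg protein. Then 0.1 μg recombinant ERα and His-p300 and an ERE-containing DNA oligo were added with 1 μM 17-β estradiol for 1 h on ice. The ER complex was pulled down and bound SRC-3 and p300 quantified by western blot.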

The test system of another series is Panc-1-Luc cells. In words: Orthotopic Panc-1 PDAC mouse model. It is filed as in vivo, SCID mice. To be noted: 10 mg/kg i.p. once per day, 8 weeks, orthotopic PDAC mice. In short, it runs like this: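 0.5×10^6 Panc-1-Luc cells were implanted orthotopically in the pancreas of male SCID mice aged 8 weeks. Mice were randomized by luciferase imaging (n=5 per group). From day 8, test compound 10 mg/kg i.p. or vehicle was given daily. Luciferase imaging and body weight were recorded weekly; tumors harvested at day 63.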

The nature of the next series: Percentage of free drug. The series is classed as in vitro ADME.
For the next series, the system named is AR-PDX tumor cells 118b. Kind of series: Intra-femoral bone metastasis mouse model of prostate cancer. The note with it: 10 mg/kg/day i.p., four weeks; for reduction in femur volume compared to vehicle: CT imaging. The series is classed as in vivo, SCID mice. The essentials:
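1 × 10^5 AR-PDX 118b cells were injected […] into male SCID mice aged 8–9 weeks. Two weeks later, n=9 per group received vehicle or 10 mg/kg/day i.p. for 4 weeks; x-ray imaging every two weeks. Femurs were collected at the end. CT 3D reconstruction was done on 5 femurs per group, plus histology; tumor/femur area ratio. Left femur as negative control.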

The next series deals with hERG (Homo sapiens, UniProt Q12809). The series is classed as cell-based.
Chain of hERG (Q12809 whole entry): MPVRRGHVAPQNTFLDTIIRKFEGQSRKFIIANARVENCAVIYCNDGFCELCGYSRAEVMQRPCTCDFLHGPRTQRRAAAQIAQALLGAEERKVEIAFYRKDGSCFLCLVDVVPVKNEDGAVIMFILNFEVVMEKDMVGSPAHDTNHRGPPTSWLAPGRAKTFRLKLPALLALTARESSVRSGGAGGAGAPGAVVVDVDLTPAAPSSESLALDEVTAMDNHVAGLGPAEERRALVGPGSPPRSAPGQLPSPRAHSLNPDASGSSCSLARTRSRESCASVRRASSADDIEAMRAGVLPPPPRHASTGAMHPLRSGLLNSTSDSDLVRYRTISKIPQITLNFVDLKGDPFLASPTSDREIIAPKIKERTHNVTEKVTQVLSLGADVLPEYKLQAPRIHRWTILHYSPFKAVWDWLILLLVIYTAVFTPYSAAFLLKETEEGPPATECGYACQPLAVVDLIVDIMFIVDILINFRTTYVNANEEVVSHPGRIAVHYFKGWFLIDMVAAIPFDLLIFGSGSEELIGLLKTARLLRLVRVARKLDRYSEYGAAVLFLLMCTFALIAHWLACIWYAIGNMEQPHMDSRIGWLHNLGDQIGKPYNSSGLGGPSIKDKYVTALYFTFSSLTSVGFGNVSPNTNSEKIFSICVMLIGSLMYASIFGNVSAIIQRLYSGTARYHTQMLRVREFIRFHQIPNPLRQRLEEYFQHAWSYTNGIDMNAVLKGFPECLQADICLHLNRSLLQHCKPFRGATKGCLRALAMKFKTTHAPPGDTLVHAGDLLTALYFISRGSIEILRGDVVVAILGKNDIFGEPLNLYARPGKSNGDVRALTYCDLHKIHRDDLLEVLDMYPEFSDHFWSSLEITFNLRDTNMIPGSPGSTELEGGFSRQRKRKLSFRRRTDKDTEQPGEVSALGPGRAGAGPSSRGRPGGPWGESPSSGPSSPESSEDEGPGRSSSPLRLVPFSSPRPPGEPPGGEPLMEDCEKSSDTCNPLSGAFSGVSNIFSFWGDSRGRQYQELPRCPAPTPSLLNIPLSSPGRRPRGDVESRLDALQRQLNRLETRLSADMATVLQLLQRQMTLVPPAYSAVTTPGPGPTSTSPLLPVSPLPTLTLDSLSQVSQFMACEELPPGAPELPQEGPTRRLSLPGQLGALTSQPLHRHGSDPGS
Another series in a line: Water solubility. The series is classed as physicochemical.
Series [6] in a line: Stability in human plasma. The note with it: Fig S2. It is filed as in vitro ADME.
A further series relates to MDA-MB-468 cells. Kind of series: Wash-out experiment in MDA-MB-468 cell line. It is filed as cell-based, human. The note with it: drug washed out with PBS, total incubation 72 h, MTT. In short, it runs like this: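 MDA-MB-468 cells were grown in RPMI 1640 with 5% FBS. They were exposed to test compound for varying durations, washed with PBS, and kept in culture to a total of 72 h. Viability was read by MTT, and EC50 and EC90 were derived for each exposure time.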

A further series has as its system PANC-1-shSRC-3.1 cells. Kind of series: MTT viability, SRC-3 knock-down cells shSRC-3.1. The series is classed as cell-based, human. To be noted: PANC-1 shSRC-3.1 and shSRC-3.2 vs control/parental cells. The essentials:
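SRC-3 was stably knocked down in PANC-1 cells with lentiviral shRNAs (shSRC-3.1, shSRC-3.2; shCtrl control), and SRC-3 levels were checked by western blot. Cells were treated with varying doses of test compound for 72 h and viability read by MTT. The IC50 of knock-down cells was compared with that of control cells to give the fold change.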

The conditions of series [7]: mice; cited from earlier work.
Series [8] has as its system seven human cancer cell lines known to overexpress SRC-3. In words: MTT cytotoxicity, panel of seven human cancer cell lines. It is filed as cell-based. To be noted: read-out: IC50 values across the cancer cell lines. The essentials: as §1
The subject of the next series is LNCaP cells. In words: LNCaP xenograft mouse model. It is filed as in vivo, SCID mice. In short, it runs like this: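 1×10^7 LNCaP cells were implanted subcutaneously on both sides of the back of male SCID mice. Daily 10 mg/kg i.p. dosing or vehicle started 4 weeks after inoculation and ran for 4 weeks. Tumor size (length × width × width/2) measured weekly. Survival endpoint was tumor diameter of 3.0 cm. Ki67, cleaved caspase 3 and CD31 IHC on tumor sections at the end of treatment.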

Series [9] is described as follows: Maximum tolerated dose / tolerability in mice. The series is classed as in vivo.
Where [10] appears, read: cytotoxicity to MCF7 cells, MTT assay, 72 h, mean of triplicate.

≈ marks a conversion by molar mass, not a printed value. Where “and” joins values, the source holds several entries; their conditions need not be identical. Equal values may be shown once. Read-outs that look alike come from different tables or passages of the source.

Usually IC50 stands for the concentration that inhibits the measured activity by half. Usually AUC(0-t) stands for the area under the concentration-time curve up to a stated or last time point. The half-life is how long it takes for the measured level to halve. Usually Cmax stands for the peak of the concentration-time curve. The solubility is the concentration that dissolves in the medium under given conditions.

Chain of DNA-bound ER/SRC-3/P300 complex (Q9Y6Q9 whole entry, one chain of several): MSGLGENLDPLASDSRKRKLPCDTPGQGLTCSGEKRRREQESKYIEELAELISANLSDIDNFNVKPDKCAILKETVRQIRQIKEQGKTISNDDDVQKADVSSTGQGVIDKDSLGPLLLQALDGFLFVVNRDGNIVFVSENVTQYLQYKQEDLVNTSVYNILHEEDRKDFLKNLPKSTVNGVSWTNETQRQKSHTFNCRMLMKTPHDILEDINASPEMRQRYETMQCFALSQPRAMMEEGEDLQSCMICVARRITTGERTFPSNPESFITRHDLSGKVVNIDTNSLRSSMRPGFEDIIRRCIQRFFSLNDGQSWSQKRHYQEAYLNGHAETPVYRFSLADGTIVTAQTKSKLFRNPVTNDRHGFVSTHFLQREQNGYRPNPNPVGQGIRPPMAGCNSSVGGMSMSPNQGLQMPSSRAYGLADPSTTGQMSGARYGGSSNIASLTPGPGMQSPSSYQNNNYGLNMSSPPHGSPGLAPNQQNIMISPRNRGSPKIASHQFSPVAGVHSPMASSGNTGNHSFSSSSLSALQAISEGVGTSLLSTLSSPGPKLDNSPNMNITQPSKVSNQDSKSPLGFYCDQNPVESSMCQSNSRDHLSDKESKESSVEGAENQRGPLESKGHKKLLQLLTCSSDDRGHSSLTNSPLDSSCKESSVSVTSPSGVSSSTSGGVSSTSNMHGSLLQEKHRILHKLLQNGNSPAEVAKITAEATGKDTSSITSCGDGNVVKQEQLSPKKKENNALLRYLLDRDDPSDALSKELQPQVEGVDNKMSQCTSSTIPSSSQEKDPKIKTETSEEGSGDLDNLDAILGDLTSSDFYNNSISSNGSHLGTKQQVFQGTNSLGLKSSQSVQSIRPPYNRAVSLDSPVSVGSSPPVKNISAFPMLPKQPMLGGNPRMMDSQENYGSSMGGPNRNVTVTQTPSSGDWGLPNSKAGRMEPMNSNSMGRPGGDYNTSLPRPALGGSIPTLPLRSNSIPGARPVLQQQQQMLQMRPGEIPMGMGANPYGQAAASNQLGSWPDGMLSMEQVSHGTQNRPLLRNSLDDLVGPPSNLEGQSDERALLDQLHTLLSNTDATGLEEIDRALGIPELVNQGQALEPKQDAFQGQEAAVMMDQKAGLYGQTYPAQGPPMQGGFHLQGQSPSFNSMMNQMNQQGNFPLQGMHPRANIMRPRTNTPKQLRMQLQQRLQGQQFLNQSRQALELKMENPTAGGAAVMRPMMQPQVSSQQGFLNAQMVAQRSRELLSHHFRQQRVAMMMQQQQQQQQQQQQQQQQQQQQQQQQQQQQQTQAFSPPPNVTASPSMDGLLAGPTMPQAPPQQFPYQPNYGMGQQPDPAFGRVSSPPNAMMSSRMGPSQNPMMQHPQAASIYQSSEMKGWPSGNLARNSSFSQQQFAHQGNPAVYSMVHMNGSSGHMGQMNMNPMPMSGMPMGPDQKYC

In the case of “1-(1-methyl-1H-benzo[d]imidazol-2-yl)-3-(pyridin-2-yl)-1H-pyrazol-5-ol [compound 12]”, the half-inhibitory concentration (IC50) with MCF7 cells (setting [10]) was greater than 1000 nM.
Take `C/C(=N\N=c1/[nH]c2cc(F)c(F)cc2n1C)c1ccc(F)cn1` [SI-12, (E)-5,6-difluoro-2-(((E)-1-(5-fluoropyridin-2-yl)ethylidene)hydrazineylidene)-1-methyl-2,3-dihydro-1H-benzo[d]imidazole]: in series [1] (iv, 1 mg/kg), the AUC(0-t) amounted to 2.31 µM·h and the half-life was 22 h. In series [1], this molecule returned a Cmax of 2740 nM. Moreover, in series [2], the “interactions with other targets of the panel” value is “minimal”. In series [3], the 50% inhibitory concentration (IC50) was greater than 1000 nM and the “toxicity in mouse primary hepatocytes” value was “did not observe any toxicity”. Moreover, the “formation and growth of organoids” value in series [4] is “effectively suppressed”. Moreover, in [5] (at 0.15 μM, SRC-3 protein 0.13 μM), the “recruitment of SRC-3 and p300 in the ER complex” value is recorded as “significantly decreased”. The body weight result in the series on Panc-1-Luc cells is “did not cause any mice body weight change”. The “percentage of free drug” value in the series “Percentage of free drug” was determined as 2.2%. Further, in the series with AR-PDX tumor cells 118b, the “decrease of ratio of tumor area to femur area” value was “over 50%” and the “reduction in femur volume compared to vehicle” value is recorded as greater than 55%. The hERG inhibition entry at hERG (at 10 μM) is reported as “moderate hERG inhibition”. The molecule also displayed a solubility in the series “Water solubility” of 3.8 µM (≈ 1.21 µg/mL). Besides, the “stability in human plasma” value in [6] is given as “excellent stability”. Besides, the “treatment time sufficient to achieve maximal cytotoxicity” value with MDA-MB-468 cells fell in the range of 3 to 6 h. Moreover, the “fold reduction of potency in SRC-3 knock-down cells vs control cells” value with PANC-1-shSRC-3.1 cells is listed as “approximately 5 fold”. Besides, the “fold reduction of potency in SRC-3 knock-down cells vs control cells” value in the series on PANC-1-shSRC-3.1 cells (listed as SI-12 (6c)) is 4.7 ~5.8 fold.
In the case of `C/C(=N\Nc1nc2ccccc2n1C)c1ccccn1` [SI-2], the plasma half-life in series [7] was 1 h and ~ 1 h.
Regarding “(E)-2-(2-(1-(5-fluoropyridin-2-yl)ethylidene)hydrazineyl)-3-methyl-2,3-dihydrobenzo[d]thiazole [8b]”, the IC50 in the series on MCF7 cells (setting [10]) is greater than 1000 nM.
`C/C(=N\Nc1nc2cc(F)c(F)cc2n1C)c1ncccn1` [SI-10, (E)-5,6-difluoro-1-methyl-2-(((E)-1-(pyrimidin-2-yl)ethylidene)hydrazineylidene)-2,3-dihydro-1H-benzo[d]imidazole]: the AUC(0-t) in series [1] (iv, 1 mg/kg) stood at 0.29 µM·h. The highest concentration (Cmax) in [1] was found to be 1140 nM. Further, in series [3], the IC50 is greater than 1000 nM and the “toxicity in mouse primary hepatocytes” value is on record as “did not observe any toxicity”. Further, the IC50 in series [8] was 1 to 32 nM. Besides, the “percentage of free drug” value in the series “Percentage of free drug” amounted to 6.6%. In addition, in the series with AR-PDX tumor cells 118b, the “decrease of ratio of tumor area to femur area” value is on record as “over 50%” and the “reduction in femur volume compared to vehicle” value was greater than 55%. Moreover, the mouse survival result in the series with LNCaP cells (10 mg/kg i.p. once per day, 3.0 cm tumor diameter endpoint) is “significantly prolonged”. The “cleaved caspase 3 positive tumor cells” value in the series with LNCaP cells (IHC at end of treatment, vehicle 2%) is reported as “Approximately 10%”. Moreover, the “Ki67 positive cells in tumors” value with LNCaP cells (IHC at end of treatment, vehicle more than 50% positive) is “significantly lower”. The hERG inhibition result at hERG (at 30 μM) was “did not show appreciable hERG inhibition”. Moreover, in the series “Water solubility”, the concentration in solution (solubility) was 22.8 µM (≈ 6.89 µg/mL). Moreover, in series [9] (50 mg/kg or 100 mg/kg, once per day, 4 weeks), the body weight result was “did not cause any loss of body weight”. Also, the acute tolerability entry in series [9] (oral administration up to 100 mg/kg (highest dose tested)) was “did not cause appreciable stress”. Also, the “stability in human plasma” value in series [6] is reported as “excellent stability”.
As to `C/C(=N\NC1Oc2ccccc2N1C)c1ccc(F)cn1` (stereo not drawn) [8a, (E)-2-(2-(1-(5-fluoropyridin-2-yl)ethylidene)hydrazineyl)-3-methyl-2,3-dihydrobenzo[d]oxazole], in series [5] (at 1.5 μM), the “effect on the ER complex” value is reported as “did not affect the ER complex”. This molecule returned an IC50 in the series with MCF7 cells (Homo sapiens, MCF7, 72 h) greater than 1000 nM.
As for “methyl 6-((E)-1-(((E)-5,6-dichloro-1-methyl-1,3-dihydro-2H-benzo[d]imidazol-2-ylidene)hydrazineylidene)ethyl)nicotinate [6f]”, in the series with MCF7 cells (setting [10]), 2.9 nM corresponded to half-maximal inhibition (IC50).
In the series with MCF7 cells (setting [10]), “6-((E)-1-(((E)-5,6-dichloro-1-methyl-1,3-dihydro-2H-benzo[d]imidazol-2-ylidene)hydrazineylidene)ethyl)nicotinamide [6g]” displayed an IC50 of 2.7 nM.
Consider “6-((E)-1-(((E)-5,6-difluoro-1-methyl-1,3-dihydro-2H-benzo[d]imidazol-2-ylidene)hydrazineylidene)ethyl)-N-hydroxynicotinamide [6m]”, for which the half-inhibitory concentration (IC50) in the series on MCF7 cells (setting [10]) is greater than 1000 nM.
